Results from ChEMBL document CHEMBL4414574, “Structure-Based Discovery and Development of a Series of Potent and Selective Bromodomain and Extra-Terminal Protein Inhibitors” (J Med Chem, 2019).
Calls of active or inactive are those of the source. The rule behind the calls is not given here.

Columns and labels:
[1] = AUC (0 to t) in ICR mouse plasma at 100 mg/kg, po administered via gavage measured after 0.25 to 24 hrs by UPLC/MS analysis; format: ADME, organism-based; design: time upper 24 hr, dose 100 mg/kg, time lower 0.25 hr, route oral
In short: (§1)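 Male ICR mice were dosed orally in 1% DMSO/0.5% HPMC vehicle. Plasma (and brain, where stated) concentrations gave Tmax, Cmax, T1/2, AUC0-t and AUC0-inf.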

Cytochrome P450 2C19 = Cytochrome P450 2C19 (Homo sapiens, UniProt P33261); assay: Time-dependent inhibition of CYP2C19 in human liver microsomes at 10 uM using mephenytoin as substrate preincubated up to 30 mins followed by NADPH generating system addition and measured after 10 mins; format: ADME
In short: (§2)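 Human liver microsomes 0.2 mg/mL, 100 mM phosphate pH 7.4, 10 μM test compound, preincubated 0, 5, 10 and 30 min at 37 °C; then NADPH plus probe cocktail (5 μM midazolam, 50 μM testosterone, 5 μM dextromethorphan, 10 μM diclofenac, 50 μM phenacetin, 50 μM S-(+)-mephenytoin) added; 10 min reaction; kobs in units of 10^-4/min.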

[2] = Cmax in ICR mouse plasma at 100 mg/kg, po administered via gavage measured after 0.25 to 24 hrs by UPLC/MS analysis; format: ADME, organism-based; design: dose 100 mg/kg, route oral
In short: (§3)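 Male ICR mice dosed orally in 1% DMSO/0.5% HPMC vehicle; plasma or brain drug levels used to derive Tmax, Cmax, AUC0-t, AUC0-inf and T1/2.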

[3] = Cmax in ICR mouse plasma at 50 mg/kg, po administered via gavage measured after 0.25 to 24 hrs by UPLC/MS analysis; format: ADME, organism-based; design: dose 50 mg/kg, route oral; in short: as §3
[4] = molecular target: E3 ubiquitin-protein ligase TRIM33 (Homo sapiens) (UniProt Q9UPN9); assay: Binding affinity to human partial length TRIM33 (D882 to A1087 residues) expressed in Escherichia coli BL21 cells assessed as residual binding level at 1 uM measured after 1 hr by quantitative PCR based BROMOscan assay relative to control
In short: (§4)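 Bromodomain panel screen (32 bromodomains) run at 1 μM single concentration; primary binding reported as 'Percent Control', lower values meaning stronger interaction.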

[5] = Ratio of drug level in brain to plasma in ICR mouse at 50 mg/kg, po administered via gavage measured after 0.25 to 24 hrs by UPLC/MS analysis; format: ADME, organism-based
In short: (§5)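 Male ICR mice dosed orally at 50 mg/kg in 1% DMSO/0.5% HPMC; drug measured in plasma and brain.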

[6] = Half life in rat plasma at 3 mg/kg, iv; format: ADME, organism-based
[7] = molecular target: SWI/SNF-related matrix-associated actin-dependent regulator of chromatin subfamily A member 2 (Homo sapiens) (UniProt P51531); assay: Binding affinity to human partial length SMARCA2 (S1377 to Q1486 residues) expressed in Escherichia coli BL21 cells assessed as residual binding level at 1 uM measured after 1 hr by quantitative PCR based BROMOscan assay relative to control; in short: as §4
KG-1 = assay: Antiproliferative activity against human KG1 cells after 72 hrs by CCK8 or SRB assay; format: functional, cell-based
[8] = molecular target: Transcription intermediary factor 1-alpha (Homo sapiens) (UniProt O15164); assay: Binding affinity to human partial length TRIM24 (P790 to P977 residues) expressed in Escherichia coli BL21 cells assessed as residual binding level at 1 uM measured after 1 hr by quantitative PCR based BROMOscan assay relative to control; in short: as §4
Hep 3B2 = assay: Antiproliferative activity against human Hep3B cells after 72 hrs by CCK8 or SRB assay; format: functional, cell-based
MV4-11 [9] = assay: Antitumor activity against human MV4-11 cells xenografted in Balb/c nude mouse assessed as tumor growth inhibition at 50 mg/kg, po administered once daily and measured twice a week by caliper method relative to control; format: functional; conditions: MV4-11, po, read-out: TGI
[10] = molecular target: T1, Bromodomain-containing protein 4 (Homo sapiens, UniProt O60885); assay: Inhibition of BRD4 in human MV4-11 cells assessed as reduction in BCL2 phosphorylation at ser70 residues after 24 hrs by Western blot analysis; format: cell-based
In short: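 MV4-11 cells exposed to graded doses for 24 h; lysates immunoblotted for phospho-BCL2, with GAPDH as loading control.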

[11] = Cmax in dog plasma at 3 mg/kg, po; format: ADME, organism-based, Canis lupus familiaris; design: dose 3 mg/kg, route oral
Cytochrome P450 2C9 = Cytochrome P450 2C9 (Homo sapiens, UniProt P11712); assay: Time-dependent inhibition of CYP2C9 in human liver microsomes at 10 uM using diclofenac as substrate preincubated up to 30 mins followed by NADPH generating system addition and measured after 10 mins; format: ADME; in short: as §2
[12] = Half life in ICR mouse plasma at 50 mg/kg, po administered via gavage measured after 0.25 to 24 hrs by UPLC/MS analysis; format: ADME, organism-based; in short: as §3
RKO = assay: Antiproliferative activity against human RKO cells after 72 hrs by CCK8 or SRB assay; format: functional, cell-based
[13] = molecular target: T1, Bromodomain-containing protein 4; assay: Inhibition of BRD4 bromodomain 1 (unknown origin)
In short: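 BRD4 BD1 (His6-tagged, E. coli BL21(DE3)-expressed, Ni-NTA purified) at 10 nM with 5 nM FITC-labelled (+)-JQ1 tracer; 50 mM HEPES pH 7.4, 150 mM NaCl, 0.5 mM CHAPS, DMSO 2‰ final; graded inhibitor; 4 h dark equilibration at room temperature; fluorescence anisotropy read (ex 485/em 530 nm). IC50 from two independent experiments in duplicate, mean ± SEM.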

MV4-11 [14] = assay: Induction of apoptosis in human MV4-11 cells assessed as reduction in BCL-2 mRNA expression after 24 hrs by real time qPCR analysis; format: functional, cell-based
[15] = Tmax in ICR mouse plasma at 50 mg/kg, po administered via gavage measured after 0.25 to 24 hrs by UPLC/MS analysis; format: ADME, organism-based; in short: as §5
[16] = Half life in rat plasma at 50 mg/kg, po; format: ADME, organism-based
MV4-11 [17] = assay: Induction of apoptosis in human MV4-11 cells assessed as reduction in BIM level after 24 hrs by Western blot analysis; format: functional, cell-based
In short: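 MV4-11 cells exposed to compound at the indicated doses for 24 h; lysates probed by Western blotting for the target protein, with GAPDH as loading control.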

MV4-11 [18] = assay: Induction of apoptosis in human MV4-11 cells assessed as reduction in c-IAP2 level after 24 hrs by Western blot analysis; format: functional, cell-based
[19] = Half life in rat liver microsomes; format: ADME, Microsome
[20] = AUC (0 to infinity) in ICR mouse at 10 mg/kg, po administered via gavage measured after 0.25 to 24 hrs by UPLC/MS analysis; format: ADME, organism-based; design: dose 10 mg/kg, route oral, time infinity; conditions: in vivo; in short: as §1
AGS = assay: Antiproliferative activity against human AGS cells after 72 hrs by CCK8 or SRB assay; format: functional, cell-based
HT-29 = assay: Antiproliferative activity against human HT-29 cells after 72 hrs by CCK8 or SRB assay; format: functional, cell-based
[21] = molecular target: Bromodomain-containing protein 2 (Homo sapiens) (UniProt P25440); assay: Inhibition of BRD2 bromodomain 1 (unknown origin)
[22] = Ratio of drug level in brain to plasma in rat; format: ADME
In short: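 Rats dosed orally at 50 mg/kg in 1% DMSO/0.5% HPMC; drug measured in plasma and brain.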

Chain of E3 ubiquitin-protein ligase TRIM33 (Homo sapiens) (Q9UPN9 whole entry, the tested form may be a part): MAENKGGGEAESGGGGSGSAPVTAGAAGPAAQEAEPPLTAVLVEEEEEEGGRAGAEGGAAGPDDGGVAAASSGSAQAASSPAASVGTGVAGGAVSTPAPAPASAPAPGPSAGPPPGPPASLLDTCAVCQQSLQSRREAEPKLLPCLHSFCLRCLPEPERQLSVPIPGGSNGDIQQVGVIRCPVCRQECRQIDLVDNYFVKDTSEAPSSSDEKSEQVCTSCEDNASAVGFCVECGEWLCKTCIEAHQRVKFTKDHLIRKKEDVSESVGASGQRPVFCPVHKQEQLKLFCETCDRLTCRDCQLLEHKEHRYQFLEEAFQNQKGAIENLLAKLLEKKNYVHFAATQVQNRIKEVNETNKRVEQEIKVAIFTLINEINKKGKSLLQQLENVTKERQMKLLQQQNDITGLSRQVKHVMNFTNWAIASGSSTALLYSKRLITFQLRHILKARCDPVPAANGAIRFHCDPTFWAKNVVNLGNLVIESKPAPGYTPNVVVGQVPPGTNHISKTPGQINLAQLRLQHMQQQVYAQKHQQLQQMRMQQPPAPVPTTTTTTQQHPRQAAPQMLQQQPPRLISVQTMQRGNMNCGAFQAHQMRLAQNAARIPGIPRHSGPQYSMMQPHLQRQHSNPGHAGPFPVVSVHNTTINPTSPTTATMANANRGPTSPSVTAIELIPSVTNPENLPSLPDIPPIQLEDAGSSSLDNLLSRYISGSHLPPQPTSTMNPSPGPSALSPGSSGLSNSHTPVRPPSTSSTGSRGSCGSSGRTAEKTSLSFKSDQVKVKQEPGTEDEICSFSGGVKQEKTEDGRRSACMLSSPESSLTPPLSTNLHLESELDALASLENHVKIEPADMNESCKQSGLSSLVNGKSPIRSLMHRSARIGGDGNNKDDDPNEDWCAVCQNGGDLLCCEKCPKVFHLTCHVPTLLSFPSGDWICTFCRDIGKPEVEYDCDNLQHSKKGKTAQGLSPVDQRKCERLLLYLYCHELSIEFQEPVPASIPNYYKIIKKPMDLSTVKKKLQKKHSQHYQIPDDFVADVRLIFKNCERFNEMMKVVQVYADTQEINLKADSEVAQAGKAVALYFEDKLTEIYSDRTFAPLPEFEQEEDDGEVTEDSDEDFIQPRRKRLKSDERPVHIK
Chain of SWI/SNF-related matrix-associated actin-dependent regulator of chromatin subfamily A member 2 (Homo sapiens) (P51531 whole entry, the tested form may be a part): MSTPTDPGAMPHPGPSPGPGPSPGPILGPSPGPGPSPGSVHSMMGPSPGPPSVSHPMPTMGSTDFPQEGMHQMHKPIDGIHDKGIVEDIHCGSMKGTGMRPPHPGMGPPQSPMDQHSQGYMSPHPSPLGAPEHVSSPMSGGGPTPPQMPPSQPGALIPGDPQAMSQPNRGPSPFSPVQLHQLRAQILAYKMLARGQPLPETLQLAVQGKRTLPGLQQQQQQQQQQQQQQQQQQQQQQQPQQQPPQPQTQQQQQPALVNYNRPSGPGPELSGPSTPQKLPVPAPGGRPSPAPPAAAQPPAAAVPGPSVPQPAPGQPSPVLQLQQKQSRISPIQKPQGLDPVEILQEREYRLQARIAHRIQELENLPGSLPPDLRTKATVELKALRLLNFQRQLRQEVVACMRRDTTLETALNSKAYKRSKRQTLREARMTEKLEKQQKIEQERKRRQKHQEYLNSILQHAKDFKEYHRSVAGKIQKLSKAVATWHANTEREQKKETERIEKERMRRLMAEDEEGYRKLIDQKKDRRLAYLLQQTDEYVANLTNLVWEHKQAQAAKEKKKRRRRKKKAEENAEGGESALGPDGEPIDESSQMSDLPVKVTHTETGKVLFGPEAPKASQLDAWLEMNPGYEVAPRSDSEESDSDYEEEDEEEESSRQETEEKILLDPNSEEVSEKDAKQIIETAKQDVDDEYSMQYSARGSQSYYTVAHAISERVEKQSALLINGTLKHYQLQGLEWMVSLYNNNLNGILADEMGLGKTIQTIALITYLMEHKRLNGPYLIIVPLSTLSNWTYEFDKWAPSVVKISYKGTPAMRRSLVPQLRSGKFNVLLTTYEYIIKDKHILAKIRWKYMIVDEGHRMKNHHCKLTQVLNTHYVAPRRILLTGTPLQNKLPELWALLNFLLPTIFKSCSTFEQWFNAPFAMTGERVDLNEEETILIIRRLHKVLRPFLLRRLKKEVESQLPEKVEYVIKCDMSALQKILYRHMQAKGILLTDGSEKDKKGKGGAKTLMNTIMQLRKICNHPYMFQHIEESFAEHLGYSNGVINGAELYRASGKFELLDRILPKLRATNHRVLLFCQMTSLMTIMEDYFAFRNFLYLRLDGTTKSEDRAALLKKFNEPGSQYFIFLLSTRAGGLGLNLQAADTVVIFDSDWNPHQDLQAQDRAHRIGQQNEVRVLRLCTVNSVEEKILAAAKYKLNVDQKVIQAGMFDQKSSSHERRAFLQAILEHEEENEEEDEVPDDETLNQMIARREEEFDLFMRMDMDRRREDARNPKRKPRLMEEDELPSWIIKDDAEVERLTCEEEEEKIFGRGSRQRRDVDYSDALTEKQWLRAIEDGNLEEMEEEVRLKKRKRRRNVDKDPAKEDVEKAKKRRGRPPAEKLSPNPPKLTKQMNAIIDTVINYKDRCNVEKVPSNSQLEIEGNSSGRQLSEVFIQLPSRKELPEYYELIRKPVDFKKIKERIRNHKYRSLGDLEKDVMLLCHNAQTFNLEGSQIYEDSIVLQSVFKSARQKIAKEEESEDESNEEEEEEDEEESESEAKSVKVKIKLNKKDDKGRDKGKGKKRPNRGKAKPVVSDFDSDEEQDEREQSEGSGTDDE
Chain of Bromodomain-containing protein 2 (Homo sapiens) (P25440 whole entry, looked up): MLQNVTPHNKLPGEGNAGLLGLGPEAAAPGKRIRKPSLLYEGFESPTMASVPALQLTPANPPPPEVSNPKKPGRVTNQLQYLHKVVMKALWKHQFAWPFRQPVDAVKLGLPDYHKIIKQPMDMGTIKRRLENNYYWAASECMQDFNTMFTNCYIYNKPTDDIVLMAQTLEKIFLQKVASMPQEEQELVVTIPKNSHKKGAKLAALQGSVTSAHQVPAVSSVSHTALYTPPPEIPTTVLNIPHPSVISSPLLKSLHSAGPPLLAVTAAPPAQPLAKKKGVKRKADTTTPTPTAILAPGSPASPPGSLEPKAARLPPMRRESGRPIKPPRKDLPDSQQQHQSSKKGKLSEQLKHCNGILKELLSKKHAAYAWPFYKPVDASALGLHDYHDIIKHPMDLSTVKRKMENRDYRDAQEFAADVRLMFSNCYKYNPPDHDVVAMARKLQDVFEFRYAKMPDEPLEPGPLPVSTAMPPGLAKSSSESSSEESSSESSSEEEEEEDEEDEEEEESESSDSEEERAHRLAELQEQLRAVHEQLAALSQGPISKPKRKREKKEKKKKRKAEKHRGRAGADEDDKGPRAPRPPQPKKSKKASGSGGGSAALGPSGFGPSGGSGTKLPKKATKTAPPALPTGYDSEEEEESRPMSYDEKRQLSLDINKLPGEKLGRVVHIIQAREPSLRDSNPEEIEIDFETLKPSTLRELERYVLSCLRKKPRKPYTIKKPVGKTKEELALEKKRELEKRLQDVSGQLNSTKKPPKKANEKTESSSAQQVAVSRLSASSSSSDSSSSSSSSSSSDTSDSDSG
Chain of Transcription intermediary factor 1-alpha (Homo sapiens) (O15164 whole entry, the tested form may be a part): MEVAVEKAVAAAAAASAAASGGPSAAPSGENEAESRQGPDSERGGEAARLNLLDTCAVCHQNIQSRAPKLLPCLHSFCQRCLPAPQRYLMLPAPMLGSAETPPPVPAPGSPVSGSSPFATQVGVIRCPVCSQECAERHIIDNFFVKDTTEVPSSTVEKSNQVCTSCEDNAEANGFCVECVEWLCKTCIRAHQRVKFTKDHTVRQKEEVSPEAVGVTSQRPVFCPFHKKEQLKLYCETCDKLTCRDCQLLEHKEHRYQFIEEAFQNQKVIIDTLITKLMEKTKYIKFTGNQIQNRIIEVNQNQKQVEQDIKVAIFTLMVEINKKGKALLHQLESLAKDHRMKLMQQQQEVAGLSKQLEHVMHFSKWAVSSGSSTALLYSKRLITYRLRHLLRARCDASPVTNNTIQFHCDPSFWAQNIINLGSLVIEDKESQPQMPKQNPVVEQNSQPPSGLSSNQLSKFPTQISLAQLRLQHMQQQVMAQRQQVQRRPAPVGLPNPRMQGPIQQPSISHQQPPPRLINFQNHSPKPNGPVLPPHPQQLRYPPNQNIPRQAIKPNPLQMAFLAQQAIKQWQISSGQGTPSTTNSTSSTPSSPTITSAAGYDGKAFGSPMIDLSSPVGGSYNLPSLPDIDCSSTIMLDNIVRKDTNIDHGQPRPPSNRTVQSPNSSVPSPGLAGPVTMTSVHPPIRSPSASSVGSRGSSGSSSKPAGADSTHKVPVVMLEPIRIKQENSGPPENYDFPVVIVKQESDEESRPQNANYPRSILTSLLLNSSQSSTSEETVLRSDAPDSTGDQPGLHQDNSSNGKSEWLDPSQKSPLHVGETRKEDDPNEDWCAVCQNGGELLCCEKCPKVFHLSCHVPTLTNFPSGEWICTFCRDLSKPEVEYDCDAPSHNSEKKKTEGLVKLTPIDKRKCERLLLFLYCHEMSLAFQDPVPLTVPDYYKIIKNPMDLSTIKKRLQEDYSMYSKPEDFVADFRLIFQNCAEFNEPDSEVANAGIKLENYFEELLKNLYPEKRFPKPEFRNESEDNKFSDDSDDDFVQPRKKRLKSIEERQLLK
Chain of Cytochrome P450 2C9 (P11712 whole entry): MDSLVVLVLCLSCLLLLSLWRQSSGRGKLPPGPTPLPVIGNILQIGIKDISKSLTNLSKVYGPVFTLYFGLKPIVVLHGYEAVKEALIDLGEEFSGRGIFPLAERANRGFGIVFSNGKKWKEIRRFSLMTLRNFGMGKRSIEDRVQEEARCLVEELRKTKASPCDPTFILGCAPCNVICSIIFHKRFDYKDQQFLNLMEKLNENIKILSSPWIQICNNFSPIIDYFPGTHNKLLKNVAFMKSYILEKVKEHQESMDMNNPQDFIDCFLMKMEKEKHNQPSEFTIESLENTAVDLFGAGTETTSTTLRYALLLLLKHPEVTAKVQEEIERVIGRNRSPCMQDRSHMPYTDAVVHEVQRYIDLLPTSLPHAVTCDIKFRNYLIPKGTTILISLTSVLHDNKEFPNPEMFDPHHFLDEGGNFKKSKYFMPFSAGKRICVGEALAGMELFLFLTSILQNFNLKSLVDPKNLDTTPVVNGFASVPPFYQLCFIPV

Cc1ccc(-n2nc(C(=O)N3C[C@@H](C)N[C@@H](C)C3)nc2-c2ccc3c(c2)N(C2CCCC2)[C@H](C)C(=O)N3C)cc1
AUC(0-t) [1]: 80600 ng·h/mL
TDI (Cytochrome P450 2C19): Not Active
Cmax [2]: 13800 ng/mL
Cmax [3]: 4020 ng/mL
Activity [4]: 70 to 100%
BPR [5]: 13.9%
half-life [6]: 1.8 h
Activity [7]: 70 to 100%
Activity (KG-1): Active
Activity [8]: 50 to 70%
Activity (Hep 3B2): Active
inhibition in vivo at 50 mg/kg (MV4-11 [9]): 95.6%
inhibition [10]: Dose-dependent effect
Cmax [11]: 216 ng/mL
TDI (Cytochrome P450 2C9): Not Active
half-life [12]: 2.8 h
Activity (RKO): Active
inhibition [13]: Active
Activity (MV4-11 [14]): Active
Tmax [15]: 1 h
half-life [16]: 6.3 h
Activity (MV4-11 [17]): Dose-dependent effect
Activity (MV4-11 [18]): Dose-dependent effect
half-life [19]: 0.817 h
AUC(0-inf) [20]: 7390 ng·h/mL
Activity (AGS): Active
Activity (HT-29): Active
inhibition activity call (active/inactive) [21]: Active
BPR [22]: 8.7%
